Reference: paper PMC8576641 (The Journal of organic chemistry, 2021)
Marks after values point to notes of the source that are not given here. No end group written: not given here.

Tests used:
[1] = 298 K; average of HN CSD values at T(L3), K(S+1) and G(L4) ΔδHα/α', K1R-HP7 as fully-folded state; cited from earlier work
[2] = Kinetic solubility in phosphate buffer; assay type: physicochemical; conditions: phosphate buffer (PB, 50 mM), pH 7.4
[3] = CD thermal denaturation; assay type: physicochemical; conditions: for β-Strap %-fold χF at 291K: local β-strap folding at 291 K (18 °C) from best-fitted melting curves of [θ(T)]228, phosphate buffer 15 mM, pH 6.5; for T·ΔΔSF°: entropic difference between pairs as printed: 2b/2a, 3d/3e; for χF / % fold (NMR and CD collectively): 291 K, NMR and CD data together; for ΔGF*: free energy at temperature T* of maximal stability, from thermostability curves; for % folded below 50 °C: plateau of thermal stability from 0 to ~50 °C, dynamic equilibrium of stable conformational states; for ΔCpF°: heat capacity of folding
[4] = Loop %-folding by 1H NMR from glycine Hα/α' splitting; assay type: physicochemical; conditions: 291 K; ΔδHα/α'G(L4) model with 0.33 ppm as fully-folded state (model of ref 27)
How it was run: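 Peptide samples at 3–10 mM for 1H NMR, TOCSY (80 ms mixing), NOESY (200 ms mixing) and 1H–13C HSQC. Samples for 1H–15N HSQC and HMBC were at 10–20 mM, with some constructs at 10–70 mM. Chemical shift deviations are experimental δH minus calculated random-coil δH. Random-coil values were checked against random-coil reference peptides (Δ|CSD| ≤ 0.20 ppm).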

Question: With Ac-NPATGK-NH2 [Loop] as the substance, how does the “Loop %-fold χF” value [1] read?
Answer: Its value is 6 ± 7%^d.

Question: Which “Loop %-fold χF” value [1] does the source give for Ac-W-NPATGK-W-NH2 [Tr-HP7] here?
Answer: Its value is 49 ± 1%^d.

Question: Which solubility [2] does the source give for Ac-WDDATKTWTG-NH2 [1b] here?
Answer: The solubility was 35.3 mM.

Question: And the “β-Strap %-fold χF at 291K” value [3]?
Answer: Its value is 54 ± 7%.

Question: Which solubility [2] does the source give for Ac-WNPATGKWTG-NH2 [1a] here?
Answer: The solubility was 2.9 mM.

Question: What about the “Loop %-fold χF (value in parentheses)” value [4] of the same substance?
Answer: The value was 70%.

Question: And the “β-Strap %-fold χF at 291K” value [3]?
Answer: Its value is 28 ± 1%.

Question: For Ac-WTFNPATGKFKWTG-NH2 [1c], which solubility [2] is on record?
Answer: The solubility was 22.3 mM.

Question: And the “Loop %-fold χF (value in parentheses)” value [4]?
Answer: The value was 151%.

Question: And the “β-Strap %-fold χF at 291K” value [3]?
Answer: The value was 63 ± 4%.

Question: Which solubility [2] does the source give for Ac-WVWGPGTGKWVW-NH2 [2b] here?
Answer: Its solubility is 0.8 mM.

Question: What about the “Loop %-fold χF (value in parentheses)” value [4] of the same substance?
Answer: The value was 9%.

Question: And the “T·ΔΔSF°” value [3]?
Answer: The value was 3.25 kcal/mol.

Question: And the “β-Strap %-fold χF at 291K” value [3]?
Answer: Its value is 56 ± 1%.

Question: For Ac-WVWNPATGKWVW-NH2 [2a], which solubility [2] is on record?
Answer: The solubility was 1.2 mM.

Question: And the “Loop %-fold χF (value in parentheses)” value [4]?
Answer: Its value is 154%.

Question: What about the “χF / % fold (NMR and CD collectively)” value [3] of the same substance?
Answer: The value was > 90%.

Question: And the “ΔGF°” value ([3]; folding free energy at 298 K, two-state model from CD melts)?
Answer: The value was -2.36 kcal/mol.

Question: What about the “ΔGF*” value [3] of the same substance?
Answer: The value was -2.50 kcal/mol.

Question: And the “β-Strap %-fold χF at 291K” value [3]?
Answer: The value was 99 ± 1%.

Question: And the “% folded below 50 °C” value [3]?
Answer: The value was > 80%.

Question: For KTW-NPATGK-WTE [HP7], which “Loop %-fold χF” value [1] is on record?
Answer: The value was 89 ± 1%^d.

Question: Which solubility [2] does the source give for RWHWNPATGKWVWE [3b] here?
Answer: The solubility was 56.3 mM.

Question: And the “Loop %-fold χF (value in parentheses)” value [4]?
Answer: The value was 167%.

Question: What about the “ΔGF*” value [3] of the same substance?
Answer: The value was -1.84 kcal/mol.

Question: And the “ΔCpF°” value ([3]; two-state model from CD melts)?
Answer: Its value is −158 ± 3 cal·mol^−1·deg^−1.

Question: What about the “β-Strap %-fold χF at 291K” value [3] of the same substance?
Answer: The value was 95 ± 2%.

Question: What about the “% folded below 50 °C” value [3] of the same substance?
Answer: The value was > 80%.

Question: What does the source list for RWNPATGKWE [3c]?
Answer: solubility [2]: 39.5 mM; Loop %-fold χF (value in parentheses) [4]: 139%; ΔCpF° ([3]; two-state model from CD melts): −106 cal·mol^−1·deg^−1; β-Strap %-fold χF at 291K [3]: 84 ± 11%

Question: With RWVWGGGGKKGGGGWVWE [3d] as the substance, how does the solubility [2] read?
Answer: The solubility was 5.8 mM.

Question: What about the “T·ΔΔSF°” value [3] of the same substance?
Answer: The value was -3.53 kcal/mol.

Question: What about the “β-Strap %-fold χF at 291K” value [3] of the same substance?
Answer: Its value is 88 ± 1%.

Question: For RWVWNPATGKWVWE [3a], which solubility [2] is on record?
Answer: Its solubility is 27.1 mM.

Question: And the “Loop %-fold χF (value in parentheses)” value [4]?
Answer: The value was 154%.

Question: And the “χF / % fold (NMR and CD collectively)” value [3]?
Answer: The value was 89–93%.

Question: What about the “ΔCpF°” value ([3]; two-state model from CD melts) of the same substance?
Answer: The value was −53 cal·mol^−1·deg^−1.

Question: What about the “β-Strap %-fold χF at 291K” value [3] of the same substance?
Answer: Its value is 89 ± 14%.

Question: And the “% folded below 50 °C” value [3]?
Answer: Its value is > 80%.

Question: For RWVWRDYRFDMGFDWVWE [3e], which solubility [2] is on record?
Answer: Its solubility is 0.6 mM.

Question: What about the “β-Strap %-fold χF at 291K” value [3] of the same substance?
Answer: The value was 55 ± 1%.

Question: Which solubility [2] does the source give for RWVWRDYRGDMGFDWVWE [3f] here?
Answer: The solubility was 8.2 mM.

Question: What about the “ΔGF*” value [3] of the same substance?
Answer: Its value is -3.18 kcal/mol.

Question: And the “β-Strap %-fold χF at 291K” value [3]?
Answer: The value was 82 ± 1%.
